In ChEMBL document CHEMBL1141516, “2-Aminotetralones: novel inhibitors of MurA and MurZ” (Bioorg Med Chem Lett, 2008):
pIC50: −log10 of the molar value. ≈ marks a conversion by molar mass, not a printed value. Calls of active or inactive are those of the source. The calls are words filed in the database; no cut-off is given here.

Experiments:
[1] = Antibacterial activity against Staphylococcus aureus SH1000; assay type: functional
[2] = Inhibition of Staphylococcus aureus MurA
Method in brief: (§1)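 Poly(His)-tagged MurA from E. coli BL21 Star (DE3) (0.1 mM IPTG, 18 °C, 24 h), purified by Co2+ affinity and gel filtration. At 25 °C, a 2-fold inhibitor series went to 33.3 µg/mL enzyme preincubated 10 min in 50 mM Tris-HCl pH 7.8 with UDP-GlcNAc. PEP started a 30 min reaction. Phosphate was read by malachite green-molybdate at A660 against standards. Means of four experiments ± SD.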

[3] = test system: UDP-N-acetylglucosamine 1-carboxyvinyltransferase (Escherichia coli K-12), P0A749 [C115D]; assay: Inhibition of Escherichia coli MurA C115D mutant
Method in brief: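 Purified E. coli MurA C115D mutant protein was tested with inhibitor at up to 120 µM.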

[4] = Inhibition of chymotrypsin
[5] = Inhibition of Escherichia coli MurA; method in brief: as §1
[6] = Antibacterial activity against Escherichia coli JM109; assay type: functional
[7] = Inhibition of Staphylococcus aureus MurZ
Method in brief: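 Poly(His)-tagged MurZ was expressed in E. coli BL21 Star (DE3) by autoinduction and purified by Co2+ affinity and gel filtration. At 25 °C, a 2-fold inhibitor series was added to enzyme preincubated 10 min in 50 mM Tris-HCl pH 7.8 with UDP-GlcNAc. PEP started a 30 min reaction. Released phosphate was read by malachite green-molybdate at A660 against phosphate standards. Means of three experiments ± SD.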

[8] = Inhibition of MDH

Sequence of UDP-N-acetylglucosamine 1-carboxyvinyltransferase (Escherichia coli K-12), P0A749 [C115D] (P0A749 whole entry C115D): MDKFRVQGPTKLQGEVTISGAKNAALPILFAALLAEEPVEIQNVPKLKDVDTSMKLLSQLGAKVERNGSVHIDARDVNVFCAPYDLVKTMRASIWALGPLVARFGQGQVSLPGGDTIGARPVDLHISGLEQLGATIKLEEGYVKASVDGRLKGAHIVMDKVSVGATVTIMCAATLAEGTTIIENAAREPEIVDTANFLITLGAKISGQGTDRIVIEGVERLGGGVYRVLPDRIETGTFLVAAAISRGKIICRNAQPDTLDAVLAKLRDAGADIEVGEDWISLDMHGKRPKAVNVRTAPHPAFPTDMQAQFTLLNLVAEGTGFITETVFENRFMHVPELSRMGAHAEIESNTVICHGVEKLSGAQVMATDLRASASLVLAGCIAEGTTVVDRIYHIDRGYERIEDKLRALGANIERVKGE

Row | Structure (SMILES) | MIC [1] | pIC50 [2] | Activity [3] | Activity [4] | pIC50 [5] | MIC [6] | pIC50 [7] | Activity [8]
1 | COc1cc2c(cc1OC)C(=O)C(N1CCN(CCO)CC1)CC2.Cl.Cl (stereo not given) | 128 µg/mL | 4.76 | inactive | inactive | 5.50 | 256 µg/mL | 4.73 | inactive
2 | COc1cc2c(cc1OC)C(=O)C(N1CCN(Cc3ccccc3)CC1)CC2 (stereo not given) | 64 µg/mL (≈ 168 µM) | 4.54 | – | inactive | 4.65 | > 256 µg/mL | 4.54 | inactive
3 | CN1CCN(C2CCc3ccccc3C2=O)CC1.Cl.Cl (stereo not given) | 64 µg/mL | 4.92 | inactive | inactive | 5.07 | 128 µg/mL | 4.64 | inactive
4 | O=C1c2ccccc2CCC1C1CCCCC1 (stereo not given) | > 256 µg/mL | < 3.92 | – | – | < 3.92 | > 256 µg/mL | < 3.92 | –
5 | Cl.Cl.O=C1c2ccccc2CCC1N1CCN(CCO)CC1 (stereo not given) | 8 µg/mL | 4.90 | – | inactive | 4.65 | 128 µg/mL | 4.79 | inactive
6 | Cl.Cl.OCCN1CCN([C@@H]2CCc3ccccc3[C@H]2O)CC1 | > 256 µg/mL | < 3.92 | – | – | < 3.92 | > 256 µg/mL | < 3.92 | –
7 | C[C@@H]1O[C@@H]1P(=O)(O)O [FOSFOMYCIN] | 16 µg/mL (≈ 116 µM) | 5.87 | – | – | 6.34 | 8 µg/mL (≈ 57.9 µM) | 5.86 | –
8 | Cl.Cl.OCCN1CCN(C2CCc3ccccc3C2)CC1 (stereo not given) | > 256 µg/mL | < 3.92 | – | – | < 3.92 | > 256 µg/mL | < 3.92 | –
